Here are results for 14 compounds from ChEMBL document CHEMBL3244179, “Potential inhibitors of S-adenosylmethionine-dependent methyltransferases. 7. Role of the ribosyl moiety in enzymatic binding of S-adenosyl-L-homocysteine and S-adenosyl-L-methionine” (J Med Chem, 1978).

Molecules are shown by their SMILES.

For data set [1], the target named is T1, Acetylserotonin O-methyltransferase (Bos taurus) (UniProt P10950).
T1 sequence (whole entry): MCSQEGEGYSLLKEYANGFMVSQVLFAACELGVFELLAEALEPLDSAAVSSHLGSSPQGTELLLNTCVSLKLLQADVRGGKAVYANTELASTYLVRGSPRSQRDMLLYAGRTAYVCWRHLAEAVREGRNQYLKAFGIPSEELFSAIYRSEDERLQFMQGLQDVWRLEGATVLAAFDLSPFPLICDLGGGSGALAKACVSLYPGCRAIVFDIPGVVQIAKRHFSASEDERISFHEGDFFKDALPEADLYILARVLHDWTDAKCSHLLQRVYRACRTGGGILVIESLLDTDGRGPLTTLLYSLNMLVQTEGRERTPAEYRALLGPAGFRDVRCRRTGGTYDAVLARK
Nature of the data set: Inhibition of bovine pineal gland HIOMT at 0.2 mM by radiochemical technique. In a few lines:
(§1)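 Bovine pineal gland HIOMT, purified by a published method, was tested with inhibitor at 0.2 or 2.0 mM, SAM-14CH3 (0.05 μCi, 1.0 mM final) and N-acetylserotonin (1.0 mM final) in buffer. Incubation was at 37 °C. Product formation was read radiochemically after extraction of the labeled product.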

Data set [2] has as its target T2, Phenylethanolamine N-methyltransferase (Bos taurus) (UniProt P10938).
T2 sequence (whole entry): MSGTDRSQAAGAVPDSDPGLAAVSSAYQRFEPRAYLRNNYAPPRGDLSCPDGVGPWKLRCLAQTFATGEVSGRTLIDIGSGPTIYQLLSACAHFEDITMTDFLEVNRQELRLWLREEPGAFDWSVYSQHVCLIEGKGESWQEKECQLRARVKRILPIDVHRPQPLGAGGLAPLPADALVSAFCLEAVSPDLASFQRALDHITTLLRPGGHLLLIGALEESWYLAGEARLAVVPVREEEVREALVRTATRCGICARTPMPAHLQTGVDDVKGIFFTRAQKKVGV
Nature of the data set: Inhibition of bovine adrenal medulla PNMT at 2 mM by radiochemical technique. The gist of the method: (§2)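 Bovine adrenal medulla PNMT, purified by a published method, was tested with inhibitor at 0.2 or 2.0 mM, SAM-14CH3 (0.05 μCi, 1.0 mM final) and DL-β-phenylethanolamine (1.0 mM final) in buffer. Incubation was at 37 °C. Activity was measured radiochemically by extracting the labeled product.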

The nature of data set [3]: Retardation factor, Rf of the compound on silica gel GF containing EtOH-HOAc-H2O (20:2:2)/0.1 M phosphate buffer at 7.4 by chromatography. The format is physicochemical. Conditions: pH 7.4. In a few lines:
(§3)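 TLC plates carried a 250 μm silica gel GF layer. Spots were located visually under UV light, and with ninhydrin for amine-containing compounds.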

Data set [4] addresses T1, Acetylserotonin O-methyltransferase (Bos taurus). The experiment in a line: Inhibition of bovine pineal gland HIOMT at 2 mM by radiochemical technique. In a few lines: as §1
In data set [5] the target is Histamine N-methyltransferase (Cavia porcellus) (UniProt Q9EST2). The experiment in a line: Inhibition of guinea pig HMT at 0.2 mM by radiochemical technique. In a few lines: (§4)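 HMT from guinea pig brain, purified by a published method, was tested with inhibitor at 0.2 or 2.0 mM, SAM-14CH3 (0.05 μCi, 1.0 mM final) and histamine (1.0 mM final) in buffer. Incubation was at 37 °C. Activity was measured radiochemically by extracting the radiolabeled product.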
Chain of Histamine N-methyltransferase (Cavia porcellus) (Q9EST2 whole entry): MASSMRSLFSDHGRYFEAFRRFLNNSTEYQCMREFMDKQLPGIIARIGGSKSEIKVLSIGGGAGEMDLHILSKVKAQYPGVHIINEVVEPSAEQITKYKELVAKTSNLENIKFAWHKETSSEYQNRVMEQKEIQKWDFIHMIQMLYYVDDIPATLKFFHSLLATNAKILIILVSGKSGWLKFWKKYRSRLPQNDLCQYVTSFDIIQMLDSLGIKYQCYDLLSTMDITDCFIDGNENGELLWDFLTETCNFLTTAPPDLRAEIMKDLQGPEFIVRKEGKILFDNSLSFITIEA

Data set [6] has as its target T3, Catechol O-methyltransferase (Rattus norvegicus) (UniProt P22734).
T3 sequence (whole entry): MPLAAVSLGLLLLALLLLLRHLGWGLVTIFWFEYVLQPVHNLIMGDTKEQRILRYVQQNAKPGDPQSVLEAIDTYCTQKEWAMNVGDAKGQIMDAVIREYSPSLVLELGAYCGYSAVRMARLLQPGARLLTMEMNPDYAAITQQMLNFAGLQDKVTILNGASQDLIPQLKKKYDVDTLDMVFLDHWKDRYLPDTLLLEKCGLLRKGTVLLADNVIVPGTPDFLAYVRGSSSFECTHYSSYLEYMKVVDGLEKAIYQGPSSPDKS
Nature of the data set: Inhibition of Sprague-Dawley rat liver COMT at 2 mM by radiochemical technique. The gist of the method:
(§5)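 Rat liver COMT, purified by a published method, was tested with inhibitor at 0.2 or 2.0 mM, SAM-14CH3 (0.05 μCi, 1.0 mM final) and 3,4-dihydroxybenzoate (2.0 mM final) in buffer. Incubation was at 37 °C. Activity was measured radiochemically by extracting the radiolabeled methylated product.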

Data set [7] can be described thus: Retardation factor, Rf of the compound on silica gel GF containing 5% Na2HPO4 by chromatography. The format is physicochemical. In a few lines: as §3
Data set [8] concerns the target Histamine N-methyltransferase (Cavia porcellus) (UniProt Q9EST2). The experiment in a line: Inhibition of guinea pig HMT at 2 mM by radiochemical technique. The gist of the method: as §4
Data set [9] has as its target T3, Catechol O-methyltransferase (Rattus norvegicus). The experiment in a line: Inhibition of Sprague-Dawley rat liver COMT at 0.2 mM by radiochemical technique. In a few lines:
as §5

Data set [10] has as its target T2, Phenylethanolamine N-methyltransferase (Bos taurus). Nature of the data set: Inhibition of bovine adrenal medulla PNMT at 0.2 mM by radiochemical technique. The gist of the method: as §2
Data set [11] deals with Histamine N-methyltransferase (Cavia porcellus) (UniProt Q9EST2). Nature of the data set: Inhibition of guinea pig HMT at 0.4 mM by radiochemical technique.
Data set [12] has as its target T3, Catechol O-methyltransferase (Rattus norvegicus). Nature of the data set: Inhibition of Sprague-Dawley rat liver COMT at 1 mM by radiochemical technique.
In data set [13] the target is T1, Acetylserotonin O-methyltransferase (Bos taurus). The experiment in a line: Inhibition of bovine pineal gland HIOMT at 0.4 mM by radiochemical technique.
For data set [14], the target named is T3, Catechol O-methyltransferase (Rattus norvegicus). The experiment in a line: Inhibition of Sprague-Dawley rat liver COMT at 0.4 mM by radiochemical technique.
Data set [15] addresses Histamine N-methyltransferase (Cavia porcellus) (UniProt Q9EST2). The experiment in a line: Inhibition of guinea pig HMT at 1 mM by radiochemical technique.
The target of data set [16] is T2, Phenylethanolamine N-methyltransferase (Bos taurus). The experiment in a line: Inhibition of bovine adrenal medulla PNMT at 0.4 mM by radiochemical technique.
Data set [17] has the same target. The experiment in a line: Inhibition of bovine adrenal medulla PNMT at 1 mM by radiochemical technique.
Data set [18] addresses T1, Acetylserotonin O-methyltransferase (Bos taurus). Nature of the data set: Inhibition of bovine pineal gland HIOMT at 1 mM by radiochemical technique.

In the case of `C[S+](CC[C@@H](N)C(=O)O)C[C@H](CO)O[C@H](CO)n1cnc2c(N)ncnc21` (some centres undefined), the inhibition in data set [1] was 0%; in data set [2] it was 21%; in data set [4] it was 8%; in [5] it was 0%; in data set [6], 14%; in [8] it was 0%. In addition, the inhibition in [9] came to 7%; in [10], 1%. Also, the Rf in [3] is reported as 0.11; in [7] it was 0.46.
Regarding `C[S+](CC[C@H](N)C(=O)[O-])C[C@H]1O[C@@H](n2cnc3c(N)ncnc32)[C@H](O)[C@@H]1O` (some centres undefined) [ADEMETIONINE], the Rf stood at 0.2 in data set [3] and 0.34 in data set [7].
Consider `Nc1ncnc2c1ncn2[C@@H](CO)O[C@@H](CO)CSCC[C@@H](N)C(=O)O`, for which the inhibition in [1] stood at 9%; in [2], 16%; in data set [4], 26%; in data set [5], 0%; in data set [6], 26%; in data set [8], 19%. Further, the inhibition in data set [9] worked out at 0%; in [10] it was 8%. For the same compound, the Rf in data set [3] came out at 0.72; in data set [7], 0.65.
As to `Nc1ncnc2c1nnn2[C@@H](CO)O[C@@H](CO)CSCC[C@@H](N)C(=O)O`, the inhibition in data set [1] stood at 12%; in data set [2], 10%; in data set [4], 31%; in data set [5], 0%; in data set [6], 17%; in data set [8], 0%. Besides, the inhibition in [9] and in [10] was 0% in each case. Also, the Rf in data set [3] came out at 0.58; in data set [7] it was 0.69.
With `Nc1nnnc2c1ncn2[C@@H](CO)O[C@@H](CO)CSCC[C@@H](N)C(=O)O`, the inhibition in [1] is 18%; in data set [2] it was 15%; in data set [4] it was 25%; in [5], 0%; in data set [6], 5%; in data set [8], 0%. The inhibition in data set [9] was determined as 4%; in data set [10], 0%. The Rf in data set [3] is listed as 0.66; in [7], 0.69.
On to `Nc1nnnc2c1ncn2[C@@H]1O[C@H](CSCCC(N)C(=O)O)[C@@H](O)[C@H]1O` (single isomer, unassigned), for which the inhibition in data set [11] came to 0%; in data set [12], 6%; in data set [13], 23%; in data set [14] it was 3%; in data set [15], 8%; in data set [16], 38%. In addition, the results for the inhibition in data set [17] and in data set [18] were 58% and 39%, respectively. Further, the values for the Rf in data set [3] and in data set [7] were 0.79 and 0.7, respectively.
On to `Nc1ncnc2c1nnn2[C@@H]1O[C@H](CSCCC(N)C(=O)O)[C@@H](O)[C@H]1O` (single isomer, unassigned), for which the inhibition in data set [1] was determined as 49%; in data set [4], 89%. Besides, the Rf in data set [3] turned out to be 0.72; in data set [7], 0.71.
As to `Nc1ncnc2c1ncn2[C@@H](CO)O[C@@H](CO)CSC[C@@H](N)C(=O)O`, the inhibition in [1] came out at 0%; in [2] it was 15%; in data set [4], 0%; in [5] it was 0%; in [6] it was 12%; in data set [8] it was 3%. In addition, the inhibition worked out at 0% in data set [9] and 10% in [10]. Also, the values for the Rf in [3] and in data set [7] were 0.75 and 0.63, respectively.
In the case of `Nc1ncnc2c1ncn2[C@@H]1O[C@H](CSCC(N)C(=O)O)[C@@H](O)[C@H]1O` (single isomer, unassigned), the inhibition in [1] is 12%; in data set [2], 27%; in data set [4], 33%; in data set [5], 14%; in data set [6] it was 5%; in data set [8] it was 43%. The inhibition came to 0% in data set [9] and 11% in [10]. Also, the Rf is listed as 0.79 in [3] and 0.74 in data set [7].
On to `Nc1ncnc2c1ncn2[C@@H]1O[C@H](CSCCC(N)C(=O)O)[C@@H](O)[C@H]1O` (single isomer, unassigned), for which the inhibition in [1] was found to be 1%; in [2] it was 32%; in data set [4], 6%; in [5], 73%; in data set [6] it was 22%; in data set [8], 99%. In addition, the inhibition in data set [9] worked out at 5%; in [10], 14%.
As to `Nc1ncnc2c1ncn2[C@@H](CO)O[C@@H](CO)C[S+]([O-])CC[C@@H](N)C(=O)O` (some centres undefined), the inhibition in [1] was 7%; in data set [2], 17%; in [4] it was 16%; in data set [5] it was 0%; in data set [6] it was 22%; in data set [8], 0%. The results for the inhibition in data set [9] and in data set [10] were 5% and 9%, respectively. Further, the results for the Rf in data set [3] and in [7] were 0.74 and 0.6, respectively.
As for `Nc1ncnc2c1ncn2[C@@H]1O[C@H](C[S+]([O-])CC[C@@H](N)C(=O)O)[C@@H](O)[C@H]1O` (some centres undefined), the inhibition was found to be 0% in data set [1]; 22% in [2]; 0% in data set [4]; 0% in [5]; 42% in data set [6]; 9% in data set [8]. In addition, the inhibition in data set [9] was 14%; in data set [10] it was 10%. Further, the Rf in [3] came to 0.74; in data set [7], 0.72.
With `Nc1ncnc2c1ncn2[C@@H](CO)O[C@@H](CO)CSCC[C@H](N)C(=O)O`, the inhibition in [1] came out at 0%; in [2], 0%; in [4], 6%; in data set [5], 0%; in data set [6], 25%; in data set [8], 0%. For the same compound, the inhibition in [9] amounted to 2%; in data set [10], 0%. The results for the Rf in [3] and in [7] were 0.72 and 0.65, respectively.
With `Nc1ncnc2c1ncn2[C@@H]1O[C@H](CSCC[C@H](N)C(=O)O)[C@@H](O)[C@H]1O` [S-ADENOSYLHOMOCYSTEINE], the inhibition in [1] turned out to be 71%; in data set [2] it was 92%; in data set [4], 94%; in [5], 40%; in data set [6], 87%; in data set [8] it was 89%. The inhibition in data set [9] came to 39%; in data set [10], 49%. Besides, the Rf in [3] and in data set [7] was 0.73 throughout.

What is called inhibition is the change of the read-out against control, counted positive when it falls.
